The record followed here is ChEMBL document CHEMBL1221379, “Identification and hit-to-lead optimization of a novel class of CB1 antagonists” (Bioorg Med Chem Lett, 2010).

By IC50 is commonly meant the concentration that gives 50% inhibition. The term solubility denotes the dissolved amount per volume that the medium holds. A word on the ED50: it is the dose at which the effect has come halfway, by size or by number of responders. By half-life is commonly meant how long it takes for the measured level to halve. As usually defined, the bioavailability is the share of a dose that reaches the circulation, judged against a reference dose that is usually intravenous. In general, AUC(0-t) refers to exposure summed from dosing to a finite time, without extrapolation to infinity. As usually defined, the clearance is the volume of plasma or blood freed of the substance per unit of time.

In brackets after ≈: the same amount, converted by molar mass.

The nature of data set [1]: Metabolic stability in mouse liver microsome assessed as compound remaining after 0.5 hrs. Type of data set: ADME. The conditions noted are these: liver microsomes, read-out: Stability. The method in brief: (§1)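 Human or mouse liver microsomes (300 nM cytochrome P450) in phosphate buffer pH 7.4 with 1 µM test compound and 1 mM NADPH. Incubated 30 min at 37 °C, stopped with acetonitrile, centrifuged, and analysed by LC/MS. Result given as % compound remaining at 0.5 h.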
On the technique in general: Liver microsomes are vesicles of endoplasmic reticulum, rich in cytochrome P450 enzymes.

Data set [2] concerns the target Cannabinoid receptor 1 (Homo sapiens, UniProt P21554). Briefly: Antagonist activity at human cannabinoid CB1 receptor expressed in CHO cells by luciferase reporter gene assay.
Data set [3] can be described thus: Aqueous solubility of the compound. The class given is physicochemical. The conditions noted are these: buffer. An outline of the steps:
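Shake-flask method. 10 mM DMSO stock added to 0.05 M phosphate buffered saline pH 7.4, 2% DMSO final. Vortexed at 1500 rpm for 24 h at 21 °C, then vacuum-filtered. Filtrate assayed by HPLC with UV at 230 nm against a calibration from a 50 µM DMSO solution. Duplicate determinations, averaged.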

Data set [4] is described as follows: Metabolic stability in human liver microsome assessed as compound remaining after 0.5 hrs. The class given is ADME. To be noted: liver microsomes, read-out: Stability. An outline of the steps:
as §1

In data set [5] the test system is Mus musculus. Briefly: Inhibition of WIN-55212-2-induced hypothermia in mouse assessed as change in rectal temperature at 10 umol/kg sc administered 15 mins before WIN-55212-2 challenge measured after 60 mins. Set-up: scale not given: the % may be the effect or the level left.
In data set [6] the test system is Mus musculus. Briefly: Inhibition of WIN-55212-2-induced hypothermia in sc dosed mouse assessed as change in rectal temperature administered 15 mins before WIN-55212-2 challenge measured after 60 mins. To be noted: 1 h.
For data set [7], the system named is Mus musculus. Briefly: Inhibition of WIN-55212-2-induced hypothermia in mouse assessed as change in rectal temperature at 1 umol/kg sc administered 15 mins before WIN-55212-2 challenge measured after 60 mins. Set-up: scale not given: the % may be the effect or the level left.
Data set [8] deals with Mus musculus. Briefly: Inhibition of WIN-55212-2-induced hypothermia in mouse assessed as change in rectal temperature at 0.3 umol/kg sc administered 15 mins before WIN-55212-2 challenge measured after 60 mins. Set-up: scale not given: the % may be the effect or the level left.
Data set [9] has as its system Mus musculus. Briefly: Inhibition of WIN-55212-2-induced hypothermia in mouse assessed as change in rectal temperature at 0.01 umol/kg sc administered 15 mins before WIN-55212-2 challenge measured after 60 mins. Set-up: scale not given: the % may be the effect or the level left.
In data set [10] the test system is Mus musculus. In words: Inhibition of WIN-55212-2-induced hypothermia in mouse assessed as change in rectal temperature at 3 umol/kg sc administered 15 mins before WIN-55212-2 challenge measured after 60 mins. Set-up: scale not given: the % may be the effect or the level left.
Data set [11] deals with Mus musculus. In words: Inhibition of WIN-55212-2-induced hypothermia in mouse assessed as change in rectal temperature at 30 umol/kg sc administered 15 mins before WIN-55212-2 challenge measured after 60 mins. Set-up: scale not given: the % may be the effect or the level left.
The subject of data set [12] is Mus musculus. Briefly: Inhibition of WIN-55212-2-induced hypothermia in mouse assessed as change in rectal temperature at 0.1 umol/kg sc administered 15 mins before WIN-55212-2 challenge measured after 60 mins. Set-up: scale not given: the % may be the effect or the level left.
Data set [13] deals with Mus musculus. In words: Inhibition of WIN-55212-2-induced hypothermia in mouse assessed as change in rectal temperature at 100 umol/kg sc administered 15 mins before WIN-55212-2 challenge measured after 60 mins. Set-up: scale not given: the % may be the effect or the level left.
The nature of data set [14]: Half life in Wistar rat at 1 mg/kg, iv. The conditions noted are these: in vivo. The class given is ADME, organism-based. Set-up: dose 1 mg/kg, route intravenous. The method in brief: (§2)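 Male Wistar rats dosed 5 mpk po in 0.5% gelatin in 5% mannitol (aq), or 1 mpk iv in 20% N,N-dimethylacetamide in saline. AUC po taken over 0–7.5 h; clearance and half-life from iv dosing; oral bioavailability and Vss from po/iv pharmacokinetic parameters.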

Data set [15] is described as follows: Volume of distribution at steady state in Wistar rat at 5 mg/kg, po and 1 mg/kg, iv. Type of data set: ADME, organism-based. To be noted: in vivo, read-out: Vdss. The method in brief:
as §2

A short description of data set [16]: Oral bioavailability in Wistar rat at 5 mg/kg. To be noted: in vivo. Type of data set: ADME, organism-based. An outline of the steps: as §2
A short description of data set [17]: AUC (0 to 7.5 hrs) in Wistar rat at 5 mg/kg, po. The class given is ADME, organism-based. Set-up: time < 7.5 hr, dose 5 mg/kg, route oral. The conditions noted are these: plasma. The method in brief:
as §2

Data set [18] is described as follows: Clearance in Wistar rat at 1 mg/kg, iv. The conditions noted are these: in vivo. The class given is ADME, organism-based. Set-up: dose 1 mg/kg, route intravenous. An outline of the steps:
as §2

Chain of Cannabinoid receptor 1 (P21554 whole entry): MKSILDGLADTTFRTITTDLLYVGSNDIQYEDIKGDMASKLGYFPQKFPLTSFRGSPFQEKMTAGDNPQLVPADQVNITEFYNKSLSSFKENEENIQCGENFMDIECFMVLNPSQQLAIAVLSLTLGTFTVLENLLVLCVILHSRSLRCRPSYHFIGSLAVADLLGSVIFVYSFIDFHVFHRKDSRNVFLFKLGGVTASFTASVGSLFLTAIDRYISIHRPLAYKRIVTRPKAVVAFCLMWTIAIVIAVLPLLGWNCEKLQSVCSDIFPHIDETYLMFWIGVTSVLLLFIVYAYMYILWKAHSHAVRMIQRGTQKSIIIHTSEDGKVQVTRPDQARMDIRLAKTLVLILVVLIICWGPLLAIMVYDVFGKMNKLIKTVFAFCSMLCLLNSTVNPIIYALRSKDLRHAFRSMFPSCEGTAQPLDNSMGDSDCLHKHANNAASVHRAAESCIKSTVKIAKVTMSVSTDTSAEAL

`COc1cc(F)ccc1-c1cccc(Cn2ccc3ccc(NC(=O)C(C)(C)C)cc32)c1`: the remaining at 0.5 h in [1] stood at 58%; in [4], 51%. The same molecule displayed an IC50 in data set [2] of 58 nM. Further, in data set [3], the solubility is less than 1 µg/mL.

In the case of `CC(C)(C)C(=O)Nc1ccc2ncn(Cc3cccc(-c4cccc5c4OCO5)c3)c2c1`, the remaining at 0.5 h in [1] was found to be 2%; in data set [4] it was 35%. The molecule also returned an IC50 in data set [2] of 64 nM.

Take `Cn1cc(Cc2cccc(-c3cccc4c3OCO4)n2)c2cc(NC(=O)C(C)(C)CO)ccc21`: the remaining at 0.5 h in data set [1] turned out to be 16%; in data set [4] it was 56%. In data set [2], the IC50 is 7 nM. Also, in data set [3], the solubility is less than 1 µg/mL.

Regarding `COc1cc(F)ccc1-c1cccc(Cn2ccc3ccc(NC(=O)C(C)(C)CO)cc32)n1`, the remaining at 0.5 h in data set [1] was 54%; in [4] it was 45%. The half-maximal inhibitory concentration (IC50) in [2] stood at 45 nM. For the same molecule, in data set [3], the solubility came to 11.7 µg/mL (≈ 26.1 µM).

`CC(C)(C)C(=O)Nc1ccc2ccn(Cc3cccc(-c4cccc5c4OCO5)c3)c2c1`: the remaining at 0.5 h in data set [1] turned out to be 65%; in data set [4], 72%. The IC50 in [2] is 51 nM. In data set [3], this molecule registered a solubility of less than 1 µg/mL.

In the case of `CC(C)(C)C(=O)Nc1ccc2ncn(Cc3cccc(-c4cccc5c4OCO5)n3)c2c1`, the remaining at 0.5 h in [1] was 17%; in [4] it was 28%. In data set [2], this molecule showed an IC50 of 21 nM.

Consider `COc1cc(F)ccc1-c1cccc(Cc2cn(C)c3ccc(NC(=O)CC(C)(C)O)cc23)n1`, for which the remaining at 0.5 h was determined as 14% in [1] and 41% in [4]. The molecule also showed an IC50 in data set [2] of 19 nM. The molecule also had a solubility in data set [3] of 10.6 µg/mL (≈ 23 µM).

Regarding `COc1cc(F)ccc1-c1cccc(Cn2ccc3ccc(NC(=O)CC(C)(C)O)cc32)n1`, the remaining at 0.5 h in [1] stood at 44%; in data set [4] it was 35%. For the same molecule, the IC50 in data set [2] was determined as 23 nM. Besides, the concentration in solution in data set [3] (solubility) came to 17.9 µg/mL (≈ 40 µM).

With `Cc1c(C(=O)NN2CCCCC2)nn(-c2ccc(Cl)cc2Cl)c1-c1ccc(Cl)cc1` [RIMONABANT], the Activity in [5] is given as 113.4%; in data set [7] it was 60.2%; in data set [8], 14.7%; in data set [9], -0.2%; in data set [10], 116.7%; in data set [11], 100.4%. Also, the Activity in [12] was found to be 13.8%. In addition, in [6], the ED50 came to 0.8 µmol/kg.

On to `COc1cc(F)ccc1-c1cccc(Cc2cn(C)c3ccc(NC(=O)C(C)(C)C)cc23)c1`, for which the remaining at 0.5 h in data set [1] came out at 72%; in [4], 70%. The molecule also returned an IC50 in [2] of 45 nM. Also, the solubility in [3] is less than 1 µg/mL.

As to `CC(C)(O)CC(=O)Nc1ccc2ccn(Cc3cccc(-c4cccc5c4OCO5)n3)c2c1`, the remaining at 0.5 h in [1] is 53%; in data set [4], 51%. Further, half-maximal inhibition in data set [2] (IC50) required 3 nM. For the same molecule, the solubility in data set [3] is less than 1 µg/mL.

For `COc1cc(F)ccc1-c1cccc(Cc2cn(C)c3ccc(NC(=O)C(C)(C)CO)cc23)n1`, the remaining at 0.5 h in data set [1] was found to be 5%; in data set [4] it was 47%. The molecule also came in with an IC50 in data set [2] of 27 nM. For the same molecule, the concentration in solution in data set [3] (solubility) came to 2 µg/mL (≈ 4.33 µM).

On to `COc1cc(F)ccc1-c1cccc(Cn2cnc3ccc(NC(=O)C(C)(C)C)cc32)c1`, for which the IC50 in [2] came out at 269 nM.

As to `Cn1cc(Cc2cccc(-c3cccc4c3OCO4)n2)c2cc(NC(=O)CC(C)(C)O)ccc21`, the remaining at 0.5 h in data set [1] was 36%; in data set [4] it was 56%. For the same molecule, the Activity in data set [13] was 92.5%; in data set [11], 46.8%. The ED50 in data set [6] is 30 µmol/kg. Further, in [14], the half-life was 60 min. Also, in data set [15], the Vd amounted to 1.2 L/kg. Moreover, in data set [16], the bioavailability is 37%. For the same molecule, the IC50 in data set [2] amounted to 5 nM. For the same molecule, the solubility in data set [3] came to 14.9 µg/mL (≈ 32.6 µM). The AUC(0-t) at 7.5 h in data set [17] is 1290 ng·h/mL. The clearance in [18] came to 19 mL/min/kg.

As to `COc1cc(F)ccc1-c1cccc(Cn2cnc3ccc(NC(=O)C(C)(C)C)cc32)n1`, the values for the remaining at 0.5 h in [1] and in data set [4] were 1% and 14%, respectively. It took 73 nM to reach half-maximal inhibition in data set [2] (IC50).

As to `COc1ccccc1-c1cccc(Cn2cnc3ccc(C(=O)NCc4cccc(F)c4)cc32)c1`, the remaining at 0.5 h in data set [1] came out at 0%; in data set [4], 2%. The molecule also registered an IC50 in data set [2] of 104 nM.

As for `CC(C)(CO)C(=O)Nc1ccc2ccn(Cc3cccc(-c4cccc5c4OCO5)n3)c2c1`, the remaining at 0.5 h in data set [1] was 52%; in data set [4], 62%. This molecule also displayed a concentration for half-maximal inhibition (IC50) in data set [2] of 7 nM. The molecule further yielded a solubility in data set [3] of 3.2 µg/mL (≈ 7.22 µM).

As to `Cn1cc(Cc2cccc(-c3cccc4c3OCO4)c2)c2cc(NC(=O)C(C)(C)C)ccc21`, the remaining at 0.5 h in data set [1] was 29%; in data set [4], 52%. This molecule returned an IC50 in data set [2] of 37 nM. The molecule also yielded a solubility in [3] of less than 1 µg/mL.
